Assay outcomes from PubChem BioAssay.
An excerpt weighted towards active compounds, which were near 1.4% of everything screened.
Calpain2 inh = blocks pig calpain II enzyme activity | purified calpain II, fluorogenic peptide substrate, 30 min | inhibition, % at 16 µM | 220,000 tested, 0.37% active | AID 1236;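 active = inhibition above about 50%, limit read from the data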
FXIa inh = factor XIa (human) inhibition | 220,000 tested, 0.14% active | purified FXIa, Boc-Glu-Ala-Arg-AMC fluorogenic substrate | inhibition, % at 5 µM | P03951;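 active = inhibition of at least 40%; inactive = inhibition below 40%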;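 note: fluorescence of freed AMC excited at 355 nm; 0% = enzyme without compound and 100% = no enzyme blank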
Target sequence (P03951 19-387 limits assumed): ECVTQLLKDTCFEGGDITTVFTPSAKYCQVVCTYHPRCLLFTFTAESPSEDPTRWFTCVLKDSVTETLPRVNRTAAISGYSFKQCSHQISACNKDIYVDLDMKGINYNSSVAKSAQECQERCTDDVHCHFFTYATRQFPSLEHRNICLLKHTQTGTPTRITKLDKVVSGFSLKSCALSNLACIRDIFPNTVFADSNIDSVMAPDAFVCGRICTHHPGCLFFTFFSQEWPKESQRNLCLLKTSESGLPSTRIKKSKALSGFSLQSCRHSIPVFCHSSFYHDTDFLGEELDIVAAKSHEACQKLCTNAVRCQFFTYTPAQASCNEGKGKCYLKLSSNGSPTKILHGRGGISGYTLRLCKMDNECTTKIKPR
Target sequence (P03951 388-625 limits assumed): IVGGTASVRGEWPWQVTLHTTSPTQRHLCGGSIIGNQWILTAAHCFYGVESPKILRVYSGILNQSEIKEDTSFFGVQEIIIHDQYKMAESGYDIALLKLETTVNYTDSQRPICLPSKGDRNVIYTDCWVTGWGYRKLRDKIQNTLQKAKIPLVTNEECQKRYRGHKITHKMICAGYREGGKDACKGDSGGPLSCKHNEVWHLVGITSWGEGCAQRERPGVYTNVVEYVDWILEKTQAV
Thrombin inh = inhibitors of human thrombin; P00734; inhibition, % at 5 µM; alpha-thrombin, Boc-VPR-AMC fluorogenic substrate cleavage; AID 1046; 220,000 tested, 0.26% active;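 active = inhibition at or above 40%; inactive = inhibition below 40%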;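 note: 0% = enzyme with no compound and 100% = wells without enzyme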
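System: Human alpha-thrombin protein | Medium: pH 7.5 Tris (50 mM) with NaCl 150 mM, Tween 20 0.05% | Times: Enzyme reaction carried out at room temperature | Detection: AMC fluorescence, 355/460 nm | Evaluation: Percent inhibition scaled between no-compound controls and no-enzyme blanks | Benchmarks: Enzyme without compound as high, wells lacking enzyme as low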
FXIIa inh 1536 = inhibitors of human coagulation factor XIIa; 220,000 tested, 0.3% active; inhibition, % at 5 µM; P00748; purified FXIIa, Boc-QGR-AMC fluorogenic substrate, 2 h; in the data active = inhibition above about 40%;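 note: 0% = enzyme with no compound and 100% = blank without enzyme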
KLK5 inh = blocks human kallikrein 5 protease activity | inhibition, % at 5 µM | 210,000 tested, 0.59% active | AID 873 | recombinant hK5, fluorogenic AMC substrate cleavage;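 active = inhibition of 40% or more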;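 note: 0% = enzyme controls without compound and 100% = no-enzyme blanks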
The depositor's hits bear a star.

CCn1c(SCC(=O)N2CCCc3ccccc32)nc2ccccc2c1=O was read as Calpain2 inh 10, FXIa inh -1, Thrombin inh -1, FXIIa inh 1536 6 and KLK5 inh -13.
`CCCn1c(CN2CCCCC2C)nc2c1c(=O)n(C)c(=O)n2C` (configuration not stated) gave Calpain2 inh -7, FXIa inh 2, Thrombin inh -1, FXIIa inh 1536 12 and KLK5 inh -4.
`O=C(Cn1[nH]c(=O)c2ccccc2c1=O)Nc1cccc(S(=O)(=O)N2CCCCCC2)c1` gave Calpain2 inh -78, FXIa inh 52*, Thrombin inh 22 and KLK5 inh 27.
`NNc1nc(-c2ccccc2)c2cc(Cl)ccc2n1` gave Calpain2 inh -5, FXIa inh 3, Thrombin inh -1, FXIIa inh 1536 6 and KLK5 inh -9.
CC(CN1C(C)CCCC1C)OC(=O)c1ccccc1Cl (configuration not stated) was read as Calpain2 inh 14, FXIa inh 1, Thrombin inh -4, FXIIa inh 1536 5 and KLK5 inh 0.
`O=C(CC(c1ccc(F)cc1)c1ccco1)N1CCOCC1` (configuration not stated) gave Calpain2 inh 9, FXIa inh 2, Thrombin inh 43*, FXIIa inh 1536 31 and KLK5 inh 59*.
`CCOc1ccc(OCc2ccc(C(=O)N3CCCC(C)C3)cc2)cc1` (configuration not stated) gave Calpain2 inh 71*, FXIa inh -4, Thrombin inh 0, FXIIa inh 1536 6 and KLK5 inh -6.
For CCN1CCN(C(c2cccs2)C(C)NS(=O)(=O)c2ccccc2)CC1 (configuration not stated) the results were Calpain2 inh 57*, FXIa inh 0, Thrombin inh -5, FXIIa inh 1536 13 and KLK5 inh -2.
CC1(C)CC(=O)C(C=Nc2ccccc2Sc2ccccc2)=C(O)C1 was read as Calpain2 inh 9, FXIa inh 1, Thrombin inh 8, FXIIa inh 1536 2 and KLK5 inh 44*.
Screening CCCc1nc(SCC(=O)c2ccccc2)c2c(=O)n(C)c(=O)n(C)c2n1 returned Calpain2 inh 53*, FXIa inh 3, Thrombin inh 2, FXIIa inh 1536 12 and KLK5 inh -5.
Screening Cc1cc(N2C(=O)CC(Cc3ccc(Cl)cc3)C2=O)no1 (configuration not stated) returned Calpain2 inh -22, FXIa inh -3, Thrombin inh 5, FXIIa inh 1536 18 and KLK5 inh 40*.
CN1CCN(C2=CC3=CC(=C(C#N)C#N)CCC3CC2)CC1 (configuration not stated) was read as Calpain2 inh 46, FXIa inh 0, Thrombin inh 5, FXIIa inh 1536 11 and KLK5 inh 4.
Screening Cc1ccccc1Nc1nc(-c2sc(NC(=O)c3ccco3)nc2C)cs1 returned Calpain2 inh -286, FXIa inh 18, Thrombin inh 24, FXIIa inh 1536 17 and KLK5 inh 19.
O=C(NNC(=O)c1cccnc1)Nc1ccc([N+](=O)[O-])cc1 was read as Calpain2 inh 32, FXIa inh 9, Thrombin inh 34, FXIIa inh 1536 24 and KLK5 inh 42*.
`O=C(Nc1ccc(OC(=O)c2ccccc2)c(-c2nc3ccccc3s2)c1)c1ccccc1` gave Calpain2 inh 64*, FXIa inh 4, Thrombin inh 1, FXIIa inh 1536 14 and KLK5 inh -16.
Screening CCCCN(CC)CCCNC(=S)Nc1ccc2nc3n(c(=O)c2c1)CCCCC3 returned Calpain2 inh 65*, FXIa inh 6, Thrombin inh -2, FXIIa inh 1536 13 and KLK5 inh -9.
COc1cc(/C=N/NC(=O)C(=O)Nc2ccccn2)ccc1O was read as Calpain2 inh 40, FXIa inh 12, Thrombin inh 29, FXIIa inh 1536 4 and KLK5 inh 70*.
O=C(CSCc1ccccc1)Nc1ccc2c(c1)OCO2 was read as Calpain2 inh 10, FXIa inh -7, Thrombin inh -2, FXIIa inh 1536 -3 and KLK5 inh -16.
`CC(C)c1ccc(-c2c(C#N)c(N)nc(SCC(=O)N3CCCCC3)c2C#N)cc1` gave Calpain2 inh 25, FXIa inh -7, Thrombin inh -3, FXIIa inh 1536 1 and KLK5 inh -2.
`COc1ccc(C(=O)Nc2ccc(Cl)cc2C(=O)NCc2ccco2)cc1OC` gave Calpain2 inh -43, FXIa inh -2, Thrombin inh 0, FXIIa inh 1536 0 and KLK5 inh -13.
O=C(Oc1ccc2c(=O)c(Oc3ccc4ccccc4c3)coc2c1)c1cccnc1 was read as Calpain2 inh -322, FXIa inh 0, Thrombin inh -5, FXIIa inh 1536 3 and KLK5 inh -5.
`CN(C)CCCNc1ncnc2sc(-c3ccccc3)cc12` gave Calpain2 inh -46, FXIa inh 0, Thrombin inh 95*, FXIIa inh 1536 7 and KLK5 inh 0.
COC(=O)c1c(NC(=O)COC(=O)Cn2cnc3ccccc32)sc(C)c1C was read as Calpain2 inh -3, FXIa inh 44*, Thrombin inh 12, FXIIa inh 1536 15 and KLK5 inh 37.
Screening CS(=O)(=O)n1nc(-c2cccnc2)nc1NCc1ccccc1 returned Calpain2 inh 14, FXIa inh 7, Thrombin inh 4, FXIIa inh 1536 13 and KLK5 inh -1.
Screening Cc1ccc(C(=O)N2C(CC(=O)Nc3ccc(Cl)cc3)C(=O)NC3CCCCC32)cc1 (configuration not stated) returned Calpain2 inh 11, FXIa inh -3, Thrombin inh 50*, FXIIa inh 1536 11 and KLK5 inh 18.
`COc1c(Cl)cc(Cl)cc1C(=O)Nc1ccc(CN2CCCCC2)cc1` gave Calpain2 inh 7, FXIa inh -6, Thrombin inh -3, FXIIa inh 1536 -7 and KLK5 inh -15.
`Cc1ccc(N(C(=O)C2CCCC2)C2C=CS(=O)(=O)C2)cc1` (configuration not stated) gave Calpain2 inh -21, FXIa inh -7, Thrombin inh 2, FXIIa inh 1536 -3 and KLK5 inh 114*.
`CC1Cc2ccccc2N1C(=O)C1CCN(S(=O)(=O)Cc2ccccc2)CC1` (configuration not stated) gave Calpain2 inh 2, FXIa inh -14, Thrombin inh -3, FXIIa inh 1536 14 and KLK5 inh -3.
Screening CC1(C)CC2CC(C)(CN2CC(=O)C(C#N)c2ccccc2)C1 (configuration not stated) returned Calpain2 inh -19, FXIa inh -9, Thrombin inh 3, FXIIa inh 1536 -4 and KLK5 inh 115*.
Screening O=C(Nc1ccc(Cc2ccncc2)cc1)c1ccco1 returned Calpain2 inh 10, FXIa inh 31, Thrombin inh 40*, FXIIa inh 1536 18 and KLK5 inh 70*.
CCCCn1c(-c2csc3c2CCC(C)C3)n[nH]c1=S (configuration not stated) was read as Calpain2 inh 66*, FXIa inh -1, Thrombin inh -3, FXIIa inh 1536 21 and KLK5 inh -22.
`COc1ccc(-n2c(C)cc(/C=C3/SC(=O)N(CC(=O)N4CCOCC4)C3=O)c2C)cc1` gave Calpain2 inh -26, FXIa inh 25, Thrombin inh -1, FXIIa inh 1536 16 and KLK5 inh 8.
For COc1ccc(NC(=O)c2c(C)nn(Cc3ccccc3)c2Cl)cc1S(=O)(=O)N1CCOCC1 the results were Calpain2 inh 13, FXIa inh -5, Thrombin inh -11, FXIIa inh 1536 3 and KLK5 inh -4.
